Source: ChEMBL document CHEMBL3779892, “Increasing the binding affinity of VEGFR-2 inhibitors by extending their hydrophobic interaction with the active site: Design, synthesis and biological evaluation of 1-substituted-4-(4-methoxybenzyl)phthalazine derivatives” (Eur J Med Chem, 2016)

Assays:
Type in all cases: functional
[1] = Growth inhibition of human SNB75 cells at 10 uM after 48 hrs by sulforhodamine B assay; conditions: SNB-75, 48 h, read-out: GI
Method in brief: (§1)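 Run at NCI on the 60-line panel. Cells grown in RPMI 1640 with 5% FBS and 2 mM L-glutamine, plated at 5000–40,000 cells/well by doubling time, and held 24 h at 37 °C before dosing. Drug (DMSO stock) given at a single final 10 µM in triplicate wells for 48 h. Adherent cells fixed with cold TCA (10% final), suspension cells with 16% TCA. SRB stain read at 515 nm. Percent growth from Tz, C and Ti.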

[2] = system: KM12; test: Growth inhibition of human KM12 cells at 10 uM after 48 hrs by sulforhodamine B assay; conditions: KM12, 48 h, read-out: GI; method in brief: as §1
[3] = Growth inhibition of human RPMI8226 cells at 10 uM after 48 hrs by sulforhodamine B assay; conditions: RPMI-8226, 48 h, read-out: GI; method in brief: as §1
[4] = system: A498; test: Growth inhibition of human A498 cells at 10 uM after 48 hrs by sulforhodamine B assay; conditions: A498, 48 h, read-out: GI; method in brief: as §1
[5] = system: 786-0; test: Growth inhibition of human 786-0 cells at 10 uM after 48 hrs by sulforhodamine B assay; conditions: 786-0, 48 h, read-out: GI; method in brief: as §1
[6] = Growth inhibition of human PC3 cells at 10 uM after 48 hrs by sulforhodamine B assay; conditions: PC-3, 48 h, read-out: GI; method in brief: as §1
[7] = Growth inhibition of human DU145 cells at 10 uM after 48 hrs by sulforhodamine B assay; conditions: DU-145, 48 h, read-out: GI; method in brief: as §1
[8] = Growth inhibition of human HCC2998 cells at 10 uM after 48 hrs by sulforhodamine B assay; conditions: HCC 2998, 48 h, read-out: GI; method in brief: as §1
[9] = Growth inhibition of human SW620 cells at 10 uM after 48 hrs by sulforhodamine B assay; conditions: SW-620, 48 h, read-out: GI
Method in brief: (§2)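 NCI-60 panel, adherent cells grown in RPMI 1640 with 5% FBS and 2 mM L-glutamine, plated at 5000–40,000 cells/well and preincubated 24 h at 37 °C, 5% CO2. 10 µM final compound from DMSO stock, triplicate wells, 48 h. Fixed with cold TCA (10% final, 60 min, 4 °C) and stained with 0.4% SRB. Absorbance read at 515 nm; growth calculated against time-zero and control wells.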

[10] = Growth inhibition of human OVCAR3 cells at 10 uM after 48 hrs by sulforhodamine B assay; conditions: OVCAR-3, 48 h, read-out: GI; method in brief: as §1
[11] = Growth inhibition of human TK10 cells at 10 uM after 48 hrs by sulforhodamine B assay; conditions: TK-10, 48 h, read-out: GI; method in brief: as §2
[12] = Growth inhibition of human Hs 578T cells at 10 uM after 48 hrs by sulforhodamine B assay; conditions: read-out: GI; method in brief: as §1
[13] = system: SK-MEL-5; test: Growth inhibition of human SK-MEL-5 cells at 10 uM after 48 hrs by sulforhodamine B assay; conditions: SK-MEL-5, 48 h, read-out: GI; method in brief: as §1
[14] = system: MDA-MB-435; test: Growth inhibition of human MDA-MB-435 cells at 10 uM after 48 hrs by sulforhodamine B assay; conditions: MDA-MB-435, 48 h, read-out: GI; method in brief: as §1
[15] = Growth inhibition of human MOLT4 cells at 10 uM after 48 hrs by sulforhodamine B assay; conditions: MOLT-4, 48 h, read-out: GI; method in brief: as §1
[16] = system: SN12C; test: Growth inhibition of human SN12C cells at 10 uM after 48 hrs by sulforhodamine B assay; conditions: read-out: GI; method in brief: as §1
[17] = Growth inhibition of human HCT116 cells at 10 uM after 48 hrs by sulforhodamine B assay; conditions: HCT-116, 48 h, read-out: GI; method in brief: as §1
[18] = system: SR; test: Growth inhibition of human SR cells at 10 uM after 48 hrs by sulforhodamine B assay; conditions: read-out: GI
Method in brief: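 NCI-60 screen. Cells were grown in RPMI 1640 with 5% FBS and 2 mM L-glutamine, plated at 5000–40,000 cells/well and held 24 h at 37 °C, 5% CO2. Single 10 µM final dose from DMSO stock, triplicate wells, 48 h. Settled cells were fixed with 80% TCA (16% final) and stained with 0.4% SRB. Dye was solubilized in 10 mM Tris and read at 515 nm. Growth was calculated against time-zero and untreated wells.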

[19] = system: MDA-MB-468; test: Growth inhibition of human MDA-MB-468 cells at 10 uM after 48 hrs by sulforhodamine B assay; conditions: MDA-MB-468, 48 h, read-out: GI; method in brief: as §1
[20] = Growth inhibition of human UACC257 cells at 10 uM after 48 hrs by sulforhodamine B assay; conditions: UACC-257, 48 h, read-out: GI; method in brief: as §2

Row | SMILES | inhibition of growth at 10 µM [1] | inhibition of growth at 10 µM [2] | inhibition of growth at 10 µM [3] | inhibition of growth at 10 µM [4] | inhibition of growth at 10 µM [5] | inhibition of growth at 10 µM [6] | inhibition of growth at 10 µM [7] | inhibition of growth at 10 µM [8] | inhibition of growth at 10 µM [9] | inhibition of growth at 10 µM [10] | inhibition of growth at 10 µM [11] | inhibition of growth at 10 µM [12] | inhibition of growth at 10 µM [13] | inhibition of growth at 10 µM [14] | inhibition of growth at 10 µM [15] | inhibition of growth at 10 µM [16] | inhibition of growth at 10 µM [17] | inhibition of growth at 10 µM [18] | inhibition of growth at 10 µM [19] | inhibition of growth at 10 µM [20]
1 | COc1ccc(Cc2nnc(Nc3cccc(OC)c3)c3ccccc23)cc1 | 41% | < 30% | 77% | < 30% | < 30% | 30% | < 30% | < 30% | < 30% | < 30% | < 30% | < 30% | < 30% | < 30% | < 30% | < 30% | 40% | 35% | < 30% | < 30%
2 | COc1ccc(Cc2nnc(Nc3ccc(Cl)c(C(F)(F)F)c3)c3ccccc23)cc1 | < 30% | 52% | 94% | 46% | 41% | 61% | 37% | 42% | < 30% | 59% | 40% | 34% | < 30% | < 30% | 69% | 46% | 73% | 43% | 54% | < 30%
3 | COc1ccc(Cc2nnc(Nc3ccc(NC(=O)Nc4cccc(Cl)c4)cc3)c3ccccc23)cc1 | < 30% | < 30% | 31% | < 30% | 35% | 32% | < 30% | < 30% | < 30% | < 30% | < 30% | < 30% | < 30% | < 30% | < 30% | < 30% | 37% | < 30% | < 30% | < 30%
4 | COc1ccc(Cc2nnc(Nc3ccc(NC(=O)Nc4ccccc4)cc3)c3ccccc23)cc1 | < 30% | < 30% | 46% | < 30% | 36% | 30% | < 30% | < 30% | < 30% | < 30% | < 30% | 33% | < 30% | < 30% | 30% | < 30% | 35% | < 30% | < 30% | < 30%
